Results from different studies.
Protocols differ between the studies behind these lines.
Target: Receptor-interacting serine/threonine-protein kinase 2 (RIPK2, Homo sapiens, UniProt O43353)

Compound | effect on | mode | technique | tested at | endpoint | value
CCCOc1ccc(OC)c(F)c1C(=O)c1ccc(C(=O)N[C@@H]2CNC[C@H]2NC(=O)c2ccc3[nH]ncc3c2)cc1 | enzyme activity | inhibitor |  | 10 µM | remaining activity | 91%
CC(C)(C)c1nc(-c2cccc(NS(=O)(=O)c3c(F)cccc3F)c2F)c(-c2ccnc(N)n2)s1 | enzyme activity | inhibitor | radiometric | 1 µM | remaining activity | 5%
O=C(Nc1cnn(-c2csc(C(=O)NC3COC3)c2)c1)Nc1ccccc1Cl | enzyme activity | inhibitor |  | 5 µM | remaining activity | 120%
COc1ccc2c(c1)O[C@H](c1ccc(OC)c(OC)c1)C[C@@H]2NC(=O)C1(c2ccc3c(c2)OC(F)(F)O3)CC1 | cell-free assay |  | competition with immobilised ligand | 1 µM | remaining binding | 100%
Cc1ccc(C(=O)NCc2ccsc2)cc1C#Cc1cn(C(C)C)c2ncnc(N)c12 | enzyme activity | inhibitor |  | 1 µM | activity vs control | 14%
Cn1cnc(Br)c1C1=CN(c2ncnc3[nH]cnc23)CCS1 | enzyme activity | inhibitor | radiometric | 50 nM | inhibition | 16.6%
CCCS(=O)(=O)Nc1ccc(F)c(C(=O)c2c[nH]c3ncc(-c4ccc(Cl)cc4)cc23)c1F | enzyme activity | inhibitor |  | 1 µM | inhibition | < 10%
Cc1nccc(COC(=O)N2C[C@@H]3[C@@H](CNC(=O)c4ccc5[nH]nnc5c4)[C@@H]3C2)n1 | cell-free assay |  | competition with immobilised ligand | 1 µM | remaining binding | 100%
COc1cc(Nc2cnc(C#N)c(O[C@H](C)CN(C)C)n2)ncc1-c1cnn(C)c1 | enzyme activity | inhibitor | radiometric | 10 µM | remaining activity | 71%
C[C@@H]1CN(c2cc(-c3n[nH]c4ccc(OC5(C)CC5)cc34)ncn2)C[C@H](C)O1 | cell-free assay |  | competition with immobilised ligand | 0.1 µM | remaining binding | 100%
CNC(=O)c1cc(Oc2ccc(NC(=O)Nc3ccc(Cl)c(C(F)(F)F)c3)cc2)ccn1 | cell-free assay |  |  | 0.5 µM | remaining signal | 86.2%
NS(=O)(=O)c1cc(NC(=O)C2(c3ccccc3Cl)CC2)ccc1Oc1cccc(Cl)c1 | cell-free assay |  | competition with immobilised ligand | 1 µM | remaining binding | 93%
Nc1ncnc2occ(-c3ccc(NC(=O)Nc4cc(C(F)(F)F)ccc4F)cc3)c12 | cell-free assay | inhibitor |  | 20 µM | remaining signal | 4.2%
Cc1ccc(NC(=O)c2ccc(C)c(C(F)(F)F)c2)cc1C#Cc1nn(C2CCC(O)CC2)c2ncnc(N)c12 (centres unmarked) | cell-free assay |  |  | 10 µM | remaining signal | 21%
CC(=O)c1c(NS(C)(=O)=O)c2cc(-c3ccc(Cl)cc3)c(-c3ccc(Cl)cc3Cl)nc2n(C)c1=O | cell-free assay |  | competition with immobilised ligand | 1 µM | remaining binding | 96%
Cc1sc(C(=O)NC2COC2)cc1-n1cc(NC(=O)Nc2c(F)cccc2Cl)cn1 | enzyme activity | inhibitor |  | 10 µM | remaining activity | 89.3%
CCN(CC)CCNC(=O)c1c(C)[nH]c(/C=C2\C(=O)Nc3ccc(F)cc32)c1C | enzyme activity | inhibitor |  | 0.3 µM | inhibition | -10%
O=C1NC(=O)c2cc(Nc3ccc(F)cc3)c(Nc3ccc(F)cc3)cc21 | cell-free assay |  |  | 0.5 µM | remaining signal | 95%
CC(C)(O)[C@H]1CC[C@H](Nc2ccc3ncc(-c4cccc(C(F)(F)F)c4)n3n2)CC1 | enzyme activity | inhibitor |  | 1 µM | remaining activity | 28.1%
FC(F)(F)Oc1cccc(-c2cnc3ccc(-c4ccncc4)nn23)c1 | enzyme activity | inhibitor | radiometric | 5 µM | activity vs control | 22%
COc1cc(-c2cn(C3CCc4ccccc4N(CC(F)(F)F)C3=O)nn2)ccc1-n1ccc(C)n1 (centres unmarked) | cell-free assay |  | competition with immobilised ligand | 1 µM | remaining binding | 93%
N#CCCc1ccc2c(c1)-c1[nH]c3ccc([N+](=O)[O-])cc3c1CC(=O)N2 | cell-free assay |  |  | 0.5 µM | remaining signal | 21.5%
COc1cc(Cl)c(C(=O)N[C@@H](CN[C@H]2CC[C@@H](N)CC2)Cc2ccc(C#N)cc2)cc1-c1ccc(CN[C@H](C)c2ccc(C)cc2)o1 | enzyme activity | inhibitor |  | 1 µM | remaining activity | 100%
Cc1cnc(NC2CCOCC2)nc1-n1cnc(C(=O)NC(CN)c2cc(F)cc(Cl)c2)c1 (centres unmarked) | enzyme activity | inhibitor | radiometric | 1 µM | remaining activity | 90%
Cn1c(=O)n(-c2ccc(C(C)(C)C#N)cc2)c2c3cc(-c4cnc5ccccc5c4)ccc3ncc21 | enzyme activity | inhibitor |  | 10 µM | remaining activity | 28%
CCc1ccccc1C(=O)Nc1n[nH]c2c(C)c(F)c(C3C(C#N)=C(C)N(C)C(C)=C3C#N)cc12 | cell-free assay |  | competition with immobilised ligand | 1 µM | remaining binding | 100%
CNCc1ccc(-c2cc(-c3nc(-c4ccc(S(=O)(=O)C(C)C)cc4)cnc3N)on2)cc1 | enzyme activity | inhibitor |  | 2 µM | inhibition | 26%
CCS(=O)(=O)c1cc2cc(C[C@@](O)(CC(C)(C)c3ccc(F)cc3C(N)=O)C(F)(F)F)[nH]c2cn1 | cell-free assay |  | competition with immobilised ligand | 1 µM | remaining binding | 100%
O=C1Nc2ccc(Cl)cc2C1=Cc1cc(Cl)c(O)c(Cl)c1 | cell-free assay |  |  | 0.5 µM | remaining signal | 50.2%
